Experimental data as given in ChEMBL document CHEMBL5058577, “EUbOPEN Chemogenomics Library 2 (Multiplex)” (2022).

System: U2OS
Experiment: Multiplex assay against U2OS
Type: toxicity, cell-based
Settings: human
Summary of the method: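 Live cells carried four stains from seeding: Hoechst33342, BioTracker Green Microtubule Cytoskeleton Dye, MitoTracker Red and Annexin V Alexa Fluor 680. They were imaged on a CQ1 microscope at 37°C and 5% CO2 after compound addition. Using CellPathfinder machine-learning gating, cells were split into Hoechst high-intensity objects or normal cells, normal cells into healthy, pyknosed or fragmented nuclei, and pyknosed cells into mitotic or apoptotic; tubulin, mitochondrial-mass and membrane-permeability phenotypes are per cents of healthy-nucleus cells.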

[1] = 12 h, 1 µM, compound concentration 1 uM, replicate 1
[2] = 12 h, 1 µM, compound concentration 1 uM, replicate 2
[3] = 12 h, 10 µM, compound concentration 10 uM, replicate 1
[4] = 12 h, 10 µM, compound concentration 10 uM, replicate 2
[5] = 24 h, 1 µM, compound concentration 1 uM, replicate 1
[6] = 24 h, 1 µM, compound concentration 1 uM, replicate 2
[7] = 24 h, 10 µM, compound concentration 10 uM, replicate 1
[8] = 24 h, 10 µM, compound concentration 10 uM, replicate 2
[9] = 48 h, 1 µM, compound concentration 1 uM, replicate 1
[10] = 48 h, 1 µM, compound concentration 1 uM, replicate 2
[11] = 48 h, 10 µM, compound concentration 10 uM, replicate 1
[12] = 48 h, 10 µM, compound concentration 10 uM, replicate 2

COc1ccc2c(c1OCc1ccccc1)C[C@@H](C(=O)O)N(C(=O)C(c1ccccc1)c1ccccc1)C2 [OLODANRIGAN]
Population Apoptotic (%) [1]: 82% | Population Fragmented Nuclei (%) [1]: 31% | Population Healthy Nuclei (%) [1]: 59% | Population Hoechst High Intensity Objects (%) [1]: 2% | Population Membrane Permeable-Phenotype (%) [1]: 4% | Population Mitochondria Different-Phenotype (%) [1]: 0% | Population Mitotic Cells (%) [1]: 17% | Population Normal (%) [1]: 97% | Population Pyknosed Nuclei (%) [1]: 8% | Population Tubulin-Different-Phenotype (%) [1]: 1% | Total Cell Count [1]: 286 | Population Apoptotic (%) [2]: 66% | Population Fragmented Nuclei (%) [2]: 18% | Population Healthy Nuclei (%) [2]: 75% | Population Hoechst High Intensity Objects (%) [2]: 3% | Population Membrane Permeable-Phenotype (%) [2]: 6% | Population Mitochondria Different-Phenotype (%) [2]: 4% | Population Mitotic Cells (%) [2]: 33% | Population Normal (%) [2]: 96% | Population Pyknosed Nuclei (%) [2]: 5% | Population Tubulin-Different-Phenotype (%) [2]: 2% | Total Cell Count [2]: 112 | Population Apoptotic (%) [3]: 78% | Population Fragmented Nuclei (%) [3]: 30% | Population Healthy Nuclei (%) [3]: 64% | Population Hoechst High Intensity Objects (%) [3]: 1% | Population Membrane Permeable-Phenotype (%) [3]: 6% | Population Mitochondria Different-Phenotype (%) [3]: 1% | Population Mitotic Cells (%) [3]: 21% | Population Normal (%) [3]: 98% | Population Pyknosed Nuclei (%) [3]: 5% | Population Tubulin-Different-Phenotype (%) [3]: 2% | Total Cell Count [3]: 273 | Population Apoptotic (%) [4]: 81% | Population Fragmented Nuclei (%) [4]: 26% | Population Healthy Nuclei (%) [4]: 63% | Population Hoechst High Intensity Objects (%) [4]: 0% | Population Membrane Permeable-Phenotype (%) [4]: 2% | Population Mitotic Cells (%) [4]: 18% | Population Normal (%) [4]: 99% | Population Pyknosed Nuclei (%) [4]: 10% | Total Cell Count [4]: 110 | Population Apoptotic (%) [5]: 87% | Population Fragmented Nuclei (%) [5]: 25% | Population Healthy Nuclei (%) [5]: 64% | Population Hoechst High Intensity Objects (%) [5]: 0% | Population Membrane Permeable-Phenotype (%) [5]: 2% | Population Mitochondria Different-Phenotype (%) [5]: 0% | Population Mitotic Cells (%) [5]: 12% | Population Normal (%) [5]: 99% | Population Pyknosed Nuclei (%) [5]: 10% | Population Tubulin-Different-Phenotype (%) [5]: 2% | Total Cell Count [5]: 311 | Population Apoptotic (%) [6]: 55% | Population Fragmented Nuclei (%) [6]: 18% | Population Healthy Nuclei (%) [6]: 74% | Population Hoechst High Intensity Objects (%) [6]: 2% | Population Membrane Permeable-Phenotype (%) [6]: 9% | Population Mitochondria Different-Phenotype (%) [6]: 6% | Population Mitotic Cells (%) [6]: 44% | Population Normal (%) [6]: 97% | Population Pyknosed Nuclei (%) [6]: 6% | Population Tubulin-Different-Phenotype (%) [6]: 5% | Total Cell Count [6]: 143 | Population Apoptotic (%) [7]: 83% | Population Fragmented Nuclei (%) [7]: 27% | Population Healthy Nuclei (%) [7]: 66% | Population Hoechst High Intensity Objects (%) [7]: 1% | Population Membrane Permeable-Phenotype (%) [7]: 4% | Population Mitochondria Different-Phenotype (%) [7]: 0% | Population Mitotic Cells (%) [7]: 16% | Population Normal (%) [7]: 98% | Population Pyknosed Nuclei (%) [7]: 5% | Population Tubulin-Different-Phenotype (%) [7]: 1% | Total Cell Count [7]: 318 | Population Apoptotic (%) [8]: 50% | Population Fragmented Nuclei (%) [8]: 22% | Population Healthy Nuclei (%) [8]: 72% | Population Hoechst High Intensity Objects (%) [8]: 0% | Population Mitochondria Different-Phenotype (%) [8]: 1% | Population Mitotic Cells (%) [8]: 50% | Population Normal (%) [8]: 100% | Population Pyknosed Nuclei (%) [8]: 4% | Population Tubulin-Different-Phenotype (%) [8]: 2% | Total Cell Count [8]: 123 | Population Apoptotic (%) [9]: 91% | Population Fragmented Nuclei (%) [9]: 22% | Population Healthy Nuclei (%) [9]: 70% | Population Hoechst High Intensity Objects (%) [9]: 3% | Population Membrane Permeable-Phenotype (%) [9]: 4% | Population Mitochondria Different-Phenotype (%) [9]: 1% | Population Mitotic Cells (%) [9]: 8% | Population Normal (%) [9]: 96% | Population Pyknosed Nuclei (%) [9]: 7% | Population Tubulin-Different-Phenotype (%) [9]: 2% | Total Cell Count [9]: 483 | Population Apoptotic (%) [10]: 78% | Population Fragmented Nuclei (%) [10]: 14% | Population Healthy Nuclei (%) [10]: 77% | Population Hoechst High Intensity Objects (%) [10]: 4% | Population Membrane Permeable-Phenotype (%) [10]: 3% | Population Mitochondria Different-Phenotype (%) [10]: 3% | Population Mitotic Cells (%) [10]: 21% | Population Normal (%) [10]: 95% | Total Cell Count [10]: 184 | Population Apoptotic (%) [11]: 88% | Population Fragmented Nuclei (%) [11]: 20% | Population Healthy Nuclei (%) [11]: 71% | Population Hoechst High Intensity Objects (%) [11]: 1% | Population Membrane Permeable-Phenotype (%) [11]: 5% | Population Mitochondria Different-Phenotype (%) [11]: 1% | Population Mitotic Cells (%) [11]: 11% | Population Normal (%) [11]: 98% | Population Pyknosed Nuclei (%) [11]: 8% | Population Tubulin-Different-Phenotype (%) [11]: 3% | Total Cell Count [11]: 451 | Population Apoptotic (%) [12]: 85% | Population Fragmented Nuclei (%) [12]: 18% | Population Healthy Nuclei (%) [12]: 77% | Population Membrane Permeable-Phenotype (%) [12]: 7% | Population Mitochondria Different-Phenotype (%) [12]: 6% | Population Mitotic Cells (%) [12]: 14% | Population Pyknosed Nuclei (%) [12]: 4% | Population Tubulin-Different-Phenotype (%) [12]: 5% | Total Cell Count [12]: 163
